≈ marks a conversion by molar mass, not a printed value. Calls of active or inactive are those of the source. The rule behind the calls is not given here.
How the values were obtained:
Assay type in all cases: functional
[1] = system: Escherichia coli; assay: Antibacterial activity against amikacin-resistant Escherichia coli isolate CAN-ICU 63074 after 18 hrs by microtiter dilution assay; settings: isolate CAN-ICU 63074, 18 h
Outline: (§1)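 Broth microdilution following CLSI guidelines. An overnight culture was adjusted to 0.5 McFarland in saline, then diluted 1:50 in Mueller-Hinton broth. This inoculum was added in equal volume to 2-fold serial dilutions of agent in MHB and incubated 18 h at 37 °C. MIC was the lowest concentration with no visible growth.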

[2] = system: Pseudomonas aeruginosa; assay: Antibacterial activity against Pseudomonas aeruginosa PAO1 after 18 hrs by microtiter dilution assay; outline: as §1
[3] = system: Staphylococcus aureus; assay: Antibacterial activity against Staphylococcus aureus ATCC 29213 after 18 hrs by microtiter dilution assay; settings: ATCC 29213, 18 h; outline: as §1
[4] = system: Staphylococcus aureus; assay: Antibacterial activity against methicillin resistant Staphylococcus aureus ATCC 33592 after 18 hrs by microtiter dilution assay; settings: ATCC 33592, 18 h; outline: as §1
[5] = system: Staphylococcus epidermidis; assay: Antibacterial activity against methicillin-susceptible Staphylococcus epidermidis isolate CANWARD-2008 81388 after 18 hrs by microtiter dilution assay; settings: isolate CANWARD-2008 81388, 18 h; outline: as §1
[6] = system: Staphylococcus epidermidis; assay: Antibacterial activity against methicillin-resistant Staphylococcus epidermidis isolate CAN-ICU 61589 after 18 hrs by microtiter dilution assay; settings: isolate CAN-ICU 61589, 18 h; outline: as §1
[7] = system: Enterococcus faecalis; assay: Antibacterial activity against Enterococcus faecalis ATCC 29212 after 18 hrs by microtiter dilution assay; settings: ATCC 29212, 18 h
Outline: (§2)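 Broth microdilution per CLSI. Overnight culture adjusted to 0.5 McFarland in saline, diluted 1:50 in Mueller-Hinton broth, and added to an equal volume of 2-fold serial compound dilutions in MHB. Incubated 18 h at 37 °C. MIC taken as the lowest concentration with no visible growth.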

[8] = system: Enterococcus faecium; assay: Antibacterial activity against Enterococcus faecium ATCC 27270 after 18 hrs by microtiter dilution assay; settings: ATCC 27270, 18 h; outline: as §2
[9] = system: Streptococcus pneumoniae; assay: Antibacterial activity against Streptococcus pneumoniae ATCC 49619 after 18 hrs by microtiter dilution assay; settings: ATCC 49619, 18 h; outline: as §2
[10] = system: Escherichia coli; assay: Antibacterial activity against Escherichia coli ATCC 25922 after 18 hrs by microtiter dilution assay; settings: ATCC 25922, 18 h; outline: as §1
[11] = system: Escherichia coli; assay: Antibacterial activity against gentamicin-resistant Escherichia coli isolate CAN-ICU 61714 after 18 hrs by microtiter dilution assay; settings: isolate CAN-ICU 61714, 18 h; outline: as §1
[12] = system: Escherichia coli; assay: Antibacterial activity against gentamicin/tobramycin/ciprofloxacin-resistant Escherichia coli isolate CANWARD-2011 97615 harboring AAC3-2A after 18 hrs by microtiter dilution assay; settings: isolate CANWARD-2011 97615, 18 h; outline: as §1
[13] = system: Pseudomonas aeruginosa; assay: Antibacterial activity against Pseudomonas aeruginosa ATCC 27853 after 18 hrs by microtiter dilution assay; settings: ATCC 27853, 18 h; outline: as §2
[14] = system: Pseudomonas aeruginosa; assay: Antibacterial activity against gentamicin-resistant Pseudomonas aeruginosa isolate CAN-ICU 62308 after 18 hrs by microtiter dilution assay; settings: isolate CAN-ICU 62308, 18 h; outline: as §1
[15] = system: Pseudomonas aeruginosa; assay: Antibacterial activity against gentamicin/tobramycin-resistant Pseudomonas aeruginosa isolate CANWARD-2011 96846 after 18 hrs by microtiter dilution assay; settings: isolate CANWARD-2011 96846, 18 h; outline: as §1
[16] = system: Stenotrophomonas maltophilia; assay: Antibacterial activity against Stenotrophomonas maltophilia isolate CAN-ICU 62584 after 18 hrs by microtiter dilution assay; settings: isolate CAN-ICU 62584, 18 h; outline: as §2
[17] = system: Acinetobacter baumannii; assay: Antibacterial activity against Acinetobacter baumannii isolate CAN-ICU 63169 after 18 hrs by microtiter dilution assay; settings: isolate CAN-ICU 63169, 18 h; outline: as §2
[18] = system: Klebsiella pneumoniae; assay: Antibacterial activity against Klebsiella pneumoniae ATCC 13883 after 18 hrs by microtiter dilution assay; settings: ATCC 13883, 18 h; outline: as §2
[19] = system: Pseudomonas aeruginosa; assay: Antibacterial activity against multidrug/extremely drug-resistant/colistin-susceptible Pseudomonas aeruginosa isolate 100036 after 18 hrs by microtiter dilution assay; settings: isolate 100036, 18 h; outline: as §1
[20] = system: Pseudomonas aeruginosa; assay: Antibacterial activity against multidrug/extremely drug-resistant/colistin-susceptible Pseudomonas aeruginosa isolate 101885 after 18 hrs by microtiter dilution assay; settings: isolate 101885, 18 h; outline: as §1
[21] = system: Pseudomonas aeruginosa; assay: Antibacterial activity against multidrug/extremely drug-resistant/colistin-susceptible Pseudomonas aeruginosa isolate P259-96918 after 18 hrs by microtiter dilution assay; settings: isolate P259-96918, 18 h; outline: as §1
[22] = system: Pseudomonas aeruginosa; assay: Antibacterial activity against multidrug/extremely drug-resistant/colistin-susceptible Pseudomonas aeruginosa isolate P262-101856 after 18 hrs by microtiter dilution assay; settings: isolate P262-101856, 18 h; outline: as §1
[23] = system: Pseudomonas aeruginosa; assay: Antibacterial activity against multidrug/extremely drug-resistant/colistin-susceptible Pseudomonas aeruginosa isolate P264-104354 after 18 hrs by microtiter dilution assay; settings: isolate P264-104354, 18 h; outline: as §1
[24] = system: Pseudomonas aeruginosa; assay: Antibacterial activity against multidrug/extremely drug-resistant/colistin-resistant Pseudomonas aeruginosa isolate 91433 after 18 hrs by microtiter dilution assay; settings: isolate 91433, 18 h; outline: as §1
[25] = system: Pseudomonas aeruginosa; assay: Antibacterial activity against multidrug/extremely drug-resistant/colistin-resistant Pseudomonas aeruginosa isolate 101243 after 18 hrs by microtiter dilution assay; settings: isolate 101243, 18 h; outline: as §1
[26] = system: Pseudomonas aeruginosa; assay: Synergistic antibacterial activity against Pseudomonas aeruginosa PAO1 after 18 hrs in presence of minocycline by checkerboard assay
Outline: (§3)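 Checkerboard in MHB: antibiotic diluted along one axis and adjuvant along the other (10 × 7 matrix). Inoculum was a 1:50 dilution in MHB of a 0.5 McFarland saline suspension; incubated 18 h at 37 °C. Each FIC = concentration in the no-growth well divided by the MIC alone; FIC index = sum of both FICs. ≤0.5 synergy, 0.5–4 no interaction, ≥4 antagonism.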

[27] = system: Pseudomonas aeruginosa; assay: Synergistic antibacterial activity against Pseudomonas aeruginosa PAO1 after 18 hrs in presence of rifampicin by checkerboard assay; outline: as §3

NCC[C@H](O)C(=O)N[C@@H]1C[C@H](N)[C@@H](O[C@H]2O[C@H](CN)[C@@H](O)[C@H](O)[C@H]2O)[C@H](O)[C@H]1O[C@H]1O[C@H](CO)[C@@H](O)[C@H](N)[C@H]1O [AMIKACIN] was tested, and the MIC [1] was 32 µg/mL (≈ 54.6 µM) and the MIC ([2]; PAO1, 18 h) was 1 µg/mL (≈ 1.71 µM).

In the case of Cl.Cl.Cl.Cl.Cl.Cl.Cl.NCCCC[C@H](N)C(=O)N(CCCCO[C@@H]1[C@@H](O[C@H]2O[C@H](CO)[C@@H](O)[C@H](N)[C@H]2O)[C@H](N)C[C@H](N)[C@H]1O[C@H]1O[C@H](CN)[C@@H](O)C[C@H]1N)Cc1c2ccccc2c(Cl)c2ccccc12, the MIC [3] is reported as 64 µg/mL, the MIC [4] is reported as 64 µg/mL and the MIC [5] is reported as 16 µg/mL. The MIC [6] was 32 µg/mL, the MIC [7] was over 128 µg/mL and the MIC [8] was over 128 µg/mL. For the same compound, the MIC [9] was over 128 µg/mL, the MIC [10] was 32 µg/mL and the MIC [11] was 64 µg/mL. For the same compound, the MIC [1] was 64 µg/mL, the MIC [12] was 64 µg/mL and the MIC [13] was over 128 µg/mL. It also gave an MIC [14] of 64 µg/mL, an MIC [15] of over 128 µg/mL and an MIC [16] of over 128 µg/mL. It also gave an MIC [17] of over 128 µg/mL, an MIC [18] of 128 µg/mL and an MIC ([2]; PAO1, 18 h) of over 512 µg/mL. For the same compound, the MIC [19] was over 512 µg/mL, the MIC [20] was 256 µg/mL and the MIC [21] was over 512 µg/mL. For the same compound, the MIC [22] was over 512 µg/mL, the MIC [23] was over 512 µg/mL and the MIC [24] was 32 µg/mL. The MIC [25] was 256 µg/mL, the Activity [26] was “inactive” and the Activity [27] was “inactive”.

In the case of C[C@@H](O)[C@H]1C(=O)N2C(C(=O)O)=C(S[C@@H]3CN[C@H](C(=O)N(C)C)C3)[C@H](C)[C@H]12 [MEROPENEM], the MIC ([2]; PAO1, 18 h) is reported as 0.5 µg/mL (≈ 1.3 µM).

Compound COc1cc(Cc2cnc(N)nc2N)cc(OC)c1OC [TRIMETHOPRIM] has an MIC ([2]; PAO1, 18 h) of 256 µg/mL (≈ 882 µM), an MIC [19] of 256 µg/mL (≈ 882 µM) and an MIC [20] of over 512 µg/mL. The MIC [21] was 512 µg/mL (≈ 1760 µM), the MIC [22] was over 1020 µg/mL and the MIC [23] was 256 µg/mL (≈ 882 µM). For the same compound, the MIC [24] was 512 µg/mL (≈ 1760 µM) and the MIC [25] was 1020 µg/mL (≈ 3530 µM).

Cc1nnc(SCC2=C(C(=O)O)N3C(=O)[C@@H](NC(=O)Cn4cnnn4)[C@H]3SC2)s1 [CEFAZOLIN] gave an MIC [6] of over 32 µg/mL, an MIC [11] of 32 µg/mL (≈ 70.4 µM) and an MIC [1] of 32 µg/mL (≈ 70.4 µM).

GENTAMICIN gave an MIC [2] of 1 µg/mL.

CN[C@H](CC(C)C)C(=O)N[C@H]1C(=O)N[C@@H](CC(N)=O)C(=O)N[C@H]2C(=O)N[C@H]3C(=O)N[C@H](C(=O)N[C@H](C(=O)O)c4cc(O)cc(O)c4-c4cc3ccc4O)[C@H](O)c3ccc(c(Cl)c3)Oc3cc2cc(c3O[C@@H]2O[C@H](CO)[C@@H](O)[C@H](O)[C@H]2O[C@H]2C[C@](C)(N)[C@H](O)[C@H](C)O2)Oc2ccc(cc2Cl)[C@H]1O [VANCOMYCIN] showed an MIC ([2]; PAO1, 18 h) of over 1020 µg/mL.

From ChEMBL document CHEMBL4014308, “Amphiphilic Tobramycin-Lysine Conjugates Sensitize Multidrug Resistant Gram-Negative Bacteria to Rifampicin and Minocycline” (J Med Chem, 2017)
